# Test results taken from ChEMBL document CHEMBL4387759, “Discovery of novel N-methyl carbazole tethered rhodanine derivatives as direct inhibitors of Mycobacterium tuberculosis InhA” (Bioorg Med Chem Lett, 2019).
# Legend:
# [1] = tested on: Mycobacterium tuberculosis; assay: Antimycobacterial activity against Mycobacterium tuberculosis H37Rv incubated for 5 days under aerobic condition by fluorescence assay; assay type: functional, organism-based; conditions: 120 h
# Summary of the method: (§1)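 M. tuberculosis H37Rv grown aerobically; dual read-out assay (OD590 plus fluorescence); MIC and IC50 values reported; run at IDRI under NIAID screening programme.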
# Vero = assay: Cytotoxicity against African green monkey Vero cells measured after 72 hrs by MTS-PMS assay; assay type: cell-based; conditions: Chlorocebus sabaeus
# Summary of the method: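 Cells exposed 72 h; viability read with a non-radioactive cell proliferation assay; IC50 determined.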
# [2] = Selectivity index, ratio of IC50 for African green monkey Vero cells to IC50 for Mycobacterium tuberculosis H37Rv; assay type: toxicity; conditions: read-out: Ratio IC50
# Summary of the method: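 Ratio of cytotoxicity IC50 to H37Rv IC50; not calculated where H37Rv IC50 >100.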
# [3] = biological target: T1, Enoyl-[acyl-carrier-protein] reductase [NADH] (Mycobacterium tuberculosis) (UniProt P9WGR1); assay: Inhibition of Mycobacterium tuberculosis InhA at 5 uM using DDCoA as substrate relative to control
# T1 sequence (whole entry): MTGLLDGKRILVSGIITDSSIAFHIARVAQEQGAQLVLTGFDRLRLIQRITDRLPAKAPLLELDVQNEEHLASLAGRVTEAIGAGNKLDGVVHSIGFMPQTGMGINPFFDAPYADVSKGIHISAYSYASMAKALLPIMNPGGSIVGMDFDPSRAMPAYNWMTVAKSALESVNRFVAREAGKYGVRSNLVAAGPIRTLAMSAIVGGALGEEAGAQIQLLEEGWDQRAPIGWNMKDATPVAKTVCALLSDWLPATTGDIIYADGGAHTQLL
# Summary of the method: (§2)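 InhA enzyme assay run in triplicate with 2-trans-dodecenoyl-CoA as substrate analogue; inhibition followed as NADH oxidation to NAD+ at 340 nm. Compounds screened at 50 μM, selected ones also at 5 μM; IC50 from 4-parameter curve fit; GEQ as reference inhibitor.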
# [4] = tested on: Mycobacterium tuberculosis; assay: Antimycobacterial activity against Mycobacterium tuberculosis H37Rv; assay type: functional; summary of the method: as §1
# [5] = biological target: T2, Enoyl-[acyl-carrier-protein] reductase [NADH] (Mycobacterium tuberculosis, UniProt P9WGR1); assay: Inhibition of Mycobacterium tuberculosis InhA using DDCoA as substrate; summary of the method: as §2
# T2 sequence (P9WGR1 whole entry): T1 sequence (whole entry)
SMILES,MIC [1] [µM],IC50 (Vero) [µM],IC50 [1] [µM],selectivity ratio [2],inhibition [3] [%],MIC [4] [µM],IC50 [5] [µM]
Cn1c2ccccc2c2cc(/C=C3\SC(=S)N(c4nnc(-c5cccc(Cl)c5)s4)C3=O)ccc21,> 100,193,–,–,–,–,–
Cc1cc(=O)oc2cc(N3C(=O)/C(=C/c4ccc5c(c4)c4ccccc4n5C)SC3=S)ccc12,20,296,20,14.8,–,–,–
Cn1c2ccccc2c2cc(/C=C3\SC(=S)N(c4cc(C(=O)O)cc(C(=O)O)c4)C3=O)ccc21,> 100,210,–,–,12,–,–
Cn1c2ccccc2c2cc(/C=C3\SC(=S)N(c4nnc(-c5ccc(Br)cc5)s4)C3=O)ccc21,> 100,165,–,–,–,–,–
COc1ccc(N2C(=O)/C(=C/c3ccc4c(c3)c3ccccc3n4C)SC2=S)cc1OC,50,261,50,5.2,–,–,–
Cn1c2ccccc2c2cc(/C=C3\SC(=S)N(c4cccc(O)c4)C3=O)ccc21,> 100,289,25,11.6,10,–,–
Cn1c2ccccc2c2cc(/C=C3\SC(=S)N(c4nnc(-c5ccccc5F)s4)C3=O)ccc21,> 100,208,–,–,–,–,–
Cn1c2ccccc2c2cc(/C=C3\SC(=S)N(c4nnc(-c5ccccc5Cl)s4)C3=O)ccc21,> 100,239,–,–,–,–,–
COc1cccc(N2C(=O)/C(=C/c3ccc4c(c3)c3ccccc3n4C)SC2=S)c1,> 100,235,–,–,–,–,–
COc1cc(N2C(=O)/C(=C/c3ccc4c(c3)c3ccccc3n4C)SC2=S)cc(OC)c1OC,> 100,185,–,–,–,–,–
COc1ccc(-c2nnc(N3C(=O)/C(=C/c4ccc5c(c4)c4ccccc4n5C)SC3=S)s2)cc1,> 100,258,–,–,–,–,–
O=C(c1ccc2[nH]ccc2c1)N1CCN(C2c3ccccc3-c3ccccc32)CC1,> 50,–,–,–,–,–,–
Cn1c2ccccc2c2cc(/C=C3\SC(=S)N(c4nnc(-c5ccc(Cl)cc5)s4)C3=O)ccc21,> 100,245,–,–,–,–,–
COc1ccc(-c2csc(N/N=C/c3ccc4c(c3)c3ccccc3n4C)n2)cc1OC,–,–,–,–,–,21,–
Cn1c2ccccc2c2cc(/C=C3\SC(=S)N(c4ccccc4)C3=O)ccc21,> 100,240,75,3.2,–,–,–
Cn1c2ccccc2c2cc(/C=C3\SC(=S)N(c4ccc(Cl)cc4)C3=O)ccc21,> 100,213,–,–,–,–,–
Cn1c2ccccc2c2cc(/C=C3\SC(=S)N(c4cccc(C(F)(F)F)c4)C3=O)ccc21,> 100,167,–,–,–,–,–
Cc1cc(=O)[nH]c2cc(N3C(=O)/C(=C/c4ccc5c(c4)c4ccccc4n5C)SC3=S)ccc12,> 100,277,–,–,–,–,–
COC(=O)c1ccc(N2C(=O)/C(=C/c3ccc4c(c3)c3ccccc3n4C)SC2=S)cc1,> 100,222,–,–,–,–,–
Cn1c2ccccc2c2cc(/C=C3\SC(=S)N(c4ccc(C(=O)O)cc4)C3=O)ccc21,> 100,263,–,–,54,–,2.82
